SIAE inh = inhibitors of human sialic acid acetylesterase SIAE; SIAE FP-Rh probe binding, fluorescence polarization; Q9HAT2; AID 1053197; inhibition, % at 9.66 µM; 370,000 tested, 0.69% active;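 active = inhibition above a cutoff: mean of compounds within the control limits plus 3 SD of those, cut at about 17% in these data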;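 also: 0% = plate median of compound wells and 100% = probe without SIAE protein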
rCAG RNA binder = molecules binding r(CAG) RNA repeats. r(CAG) RNA repeat, TO-PRO-1 dye displacement fluorescence. inhibition, % at 3 µM. 370,000 tested, 1.3% active;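 active = inhibition above the plate cutoff, the mean of all test compounds on that plate plus 3 SD, cut at about 35% in these data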;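 also: 0% = DMSO alone and 100% = 100 µM mitoxantrone as full dye displacement; higher means more dye released from RNA so lower well fluorescence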
PRMT1 FP inh = inhibitors of human PRMT1. inhibition, % at 2.79 µM. recombinant PRMT1, activity-based probe fluorescence polarization. Q99873. 370,000 tested, 1.3% active. AID 652257;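 active = inhibition above about 21% made by adding two undisclosed values, limit read from the data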
TCR-CD3 inh = human TCR-CD3 binding inhibition; TAMRA-labeled TCR probe fluorescence, biochemical; inhibition, % at 9.4 µM; 360,000 tested, 0.37% active; in the data active = inhibition above about 19%;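 also: recombinant mutant TCR 2C K166C tagged with TAMRA read by polarization; 0% = receptor in buffer alone and 100% = receptor with positive control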
HTRA1 inhibitor = HTRA1 (human) protease inhibition; 340,000 tested, 0.5% active; recombinant HTRA1, FP-rhodamine activity-based probe, fluorescence polarization; inhibition, % at 5.96 µM; Q92743; in the data active = inhibition above about 36%;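 also: 0% = enzyme with DMSO and 100% = wells lacking enzyme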
Target sequence (Q92743 whole entry, looked up): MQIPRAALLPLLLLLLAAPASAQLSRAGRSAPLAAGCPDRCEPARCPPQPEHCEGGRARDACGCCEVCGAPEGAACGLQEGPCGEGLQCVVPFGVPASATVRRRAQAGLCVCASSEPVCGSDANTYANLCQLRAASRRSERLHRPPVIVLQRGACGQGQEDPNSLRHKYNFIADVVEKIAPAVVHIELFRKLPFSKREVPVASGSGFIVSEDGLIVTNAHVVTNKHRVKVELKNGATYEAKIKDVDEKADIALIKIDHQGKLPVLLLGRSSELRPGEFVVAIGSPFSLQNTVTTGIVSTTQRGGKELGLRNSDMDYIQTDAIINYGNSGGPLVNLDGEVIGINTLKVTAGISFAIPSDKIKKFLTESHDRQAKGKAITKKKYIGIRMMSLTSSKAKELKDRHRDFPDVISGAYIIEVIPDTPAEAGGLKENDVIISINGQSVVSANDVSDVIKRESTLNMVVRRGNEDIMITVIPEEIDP
ABHD4 inh = ABHD4 (mouse) inhibition, primary FP screen | inhibition, % at 8.92 µM | AID 720543 | 370,000 tested, 0.54% active | Q8VD66 | purified mABHD4, FP-Rh probe fluorescence polarization;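 active = inhibition exceeding the mean over every tested compound plus 3 SD, cut at about 30% in these data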;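 also: 0% = plate median of compound wells and 100% = S159A mutant with DMSO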
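system = mouse ABHD4 enzyme, wild type | medium = HEPES pH 7.0, NaCl, Pluronic buffer | also added = FP-Rh probe | incubation = Enzyme–compound pre-incubation 45 min, then probe 60 min, both 25 °C | technique = fluorescence polarization, excitation 525 nm, emission 598 nm, BODIPY TMR filters | controls = S159A mutant high control, sample median low control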
rCAG binder conf = r(CAG) RNA repeat binding, confirmation; TO-PRO-1 dye displacement fluorescence; 4,300 tested, 70% active; shares compounds with rCAG RNA binder; inhibition, % at 3 µM;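 active = inhibition above a per-plate cutoff, the mean inhibition of sample wells plus 3 SD, cut at about 35% in these data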;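 also: loss of TO-PRO-1 fluorescence as compound displaces dye from 1x1 AA loop RNA; 0% = DMSO only wells and 100% = 100 µM mitoxantrone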
dCAG dye counter = DNA CAG dye complex inhibition counter-screen | shares compounds with rCAG RNA binder | d(CAG) DNA oligo TO-PRO-1 dye displacement, fluorescence | inhibition, % at 3 µM | AID 652068 | 4,300 tested, 94% active;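 active = inhibition above its plate's cutoff, the mean test-well inhibition plus 3 SD, cut at about 4.8% in these data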;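 also: 0% = DNA dye mix with DMSO and 100% = 100 µM mitoxantrone; hits displace the dye from DNA and so lower well fluorescence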
An asterisk follows results filed as active; x = not tested or not shown. Hits are enriched below; roughly 3.5% of the tested compounds scored in any of these assays.

SMILES	SIAE inh	rCAG RNA binder	PRMT1 FP inh	TCR-CD3 inh	HTRA1 inhibitor	ABHD4 inh	rCAG binder conf	dCAG dye counter
O=C1Nc2c(Cl)cc(Cl)cc2C12Nc1ccccc1S2 (stereo unspecified)	12	41*	23*	5	x	11	13	8.0*
CCOC(=O)N1CCN(C(=O)C[C@H]2C[C@@]3(C(=O)OC)C(=C[C@H](COCc4ccccc4)O[C@@H]3C)N(Cc3ccc(Cl)cc3Cl)C2=O)CC1	0	9	3	x	x	-5	x	x
COc1cc(/C=C/C(=O)Nc2ccc(S(=O)(=O)Nc3onc(C)c3C)cc2)cc(OC)c1OC	-10	53*	-1	-6	-1	-6	51*	19*
CSc1nsc(N/N=C/c2ccccc2)c1C#N	10	23	4	-3	1	24	x	x
CCCCc1cc(=O)oc2c(C)c(OCC(=O)N3CCC(C(=O)O)(c4ccccc4)CC3)ccc12	-9	40*	-1	6	-10	3	52*	13*
O=C(NCc1cccs1)O[C@H]1CC[C@@]23CCCN2C(=O)CCC[C@H]3C1	2	x	0	x	x	0	x	x
O=C(O)c1cccc2c1C(=O)c1ccc(-c3ccc(OC(F)(F)F)cc3)cc1S2(=O)=O	-2	69*	-1	4	-23	10	60*	16*
COc1ccc(S(=O)(=O)Nc2c(C(=O)O)[nH]c3ccccc23)c(OC)c1	1	36*	0	0	2	12	19	4
CCn1c(SCC(=O)Nc2ccc(C(N)=O)cc2)nc2sc(C)c(C)c2c1=O	-7	3	2	x	x	2	x	x
O=C(NCCCc1ccccc1)OC1CCC12CCC(c1ccccc1)CC2 (stereo unspecified)	-5	6	0	x	x	-4	x	x
O=S(=O)(Nc1ncnc2sc3c(c12)CCC3)c1ccc(Cl)s1	-5	57*	3	3	-9	1	35*	11*
O=C(NC(=S)Nc1ccc(Cl)c(C(=O)O)c1)c1ccco1	-4	0	-3	-5	2	-4	x	x
Cc1ccc(-n2cccc2/C=C2/C(=N)N3C(=NC2=O)SN=C3S(C)(=O)=O)cc1	-38	89*	1	-2	-47	-88	84*	50*
Oc1ccccc1-c1nc(NCC2CCCO2)c2ccccc2n1 (stereo unspecified)	2	21	-2	12	-24	1	x	x
CCOc1cc(/C=C2\C(=N)N3N=C(S(C)(=O)=O)SC3=NC2=O)ccc1OCCOc1cccc(OC)c1	-27	49*	5	3	-64	-18	92*	73*
COCCCN1C(=O)[C@H](CC(=O)NCc2ccc(C)o2)[C@]2(C(=O)OC)CCCCC=C12	0	4	4	x	x	0	x	x
S=c1[nH]nc(COc2ccccc2)n1/N=C/c1ccc(Br)cc1	10	19	13	2	-10	4	x	x
O=C(/C=C/c1ccccc1)Nc1cccc(S(=O)(=O)Nc2ccccc2F)c1	-69	38*	3	7	-44	-66	40*	13*
CC1CN(S(=O)(=O)c2ccc(C(=O)Nc3ccc(S(=O)(=O)Nc4nccs4)cc3)cc2)CC(C)O1 (stereo unspecified)	-19	57*	0	7	0	-1	65*	19*
Cc1ccccc1-c1cccc2c3c([nH]c12)[C@@H]1C[C@H]2[C@@H](CN1CC3)[C@H](C)ON2C	-1	5	0	x	x	5	x	x
CC(=O)N[C@H](Cc1c[nH]c2ccccc12)C(=O)O	-6	1	7	-4	7	12	x	x
O=C(Nc1ccc(Br)cc1)OC1CC2CC1[C@H]1CCCCN1[C@H]2Cc1ccccc1 (stereo partly specified)	-1	7	-8	x	x	-4	x	x
O=C1CCC[C@H]2C[C@H](NCc3ccc(Cl)c(C(F)(F)F)c3)CC[C@]23CCCN13	4	x	-2	x	x	6	x	x
CCOc1ccc(NC(=S)NC(=O)/C=C/c2ccco2)cc1	8	10	6	-1	-8	1	x	x
CC(C)(C)OC(=O)n1cc(-c2ccccc2)c2c(-c3ccccc3)c(O)ccc21	5	5	-4	x	x	10	x	x
SMILES	SIAE inh	rCAG RNA binder	PRMT1 FP inh	TCR-CD3 inh	HTRA1 inhibitor	ABHD4 inh	rCAG binder conf	dCAG dye counter
CCc1nnc(NS(=O)(=O)c2ccc(NC(=O)c3cccc([N+](=O)[O-])c3)cc2)s1	-3	45*	1	2	-10	-18	27	4.9*
CC1CCc2sc3c(c2C1)c(=O)n(CC(=O)O)c(=O)n3Cc1ccc(Cl)cc1 (stereo unspecified)	-6	54*	1	2	-10	2	49*	13*
O=C1CC(c2ccccc2)=NN1c1ccccc1	4	53*	3	-4	6	15	7	4.8*
COC(=O)[C@]12C[C@H](CC(=O)N3CCCCC3)C(=O)N(Cc3cccc4ccccc34)C1=C[C@H](C(C)C)O[C@@H]2C1CC1	4	1	-7	x	x	3	x	x
C=CCN1C(=O)C(CC(=O)O)SC1=Nc1ccc(N=Nc2ccccc2)cc1 (stereo unspecified)	10	55*	-1	-3	-5	3	37*	8.8*
CCn1c2ccccc2c2cc(/C=N/NC(=O)c3cc(O)cc(O)c3)ccc21	-74	38*	2	-3	-40	-62	37*	21*
COC(=O)C(Cc1c[nH]c2ccccc12)NC(=O)CNC(C)=O (stereo unspecified)	0	-1	-1	-2	2	-3	x	x
NC(=O)Cn1cc(/C=N\NS(=O)(=O)c2ccc(Cl)cc2)c2ccccc21	-4	24	1	1	0	-2	x	x
Cc1ccc(CN[C@@H]2CC[C@@]34CCCN3C(=O)CCC[C@H]4C2)cc1	-1	x	-1	x	x	2	x	x
Cc1cccc(OCC(=O)Nc2ccc(S(=O)(=O)Nc3onc(C)c3C)cc2)c1C	-1	41*	-1	5	-3	-3	26	6.5*
COC(=O)C[C@@H]1CC[C@H]2[C@@H](COc3ccc(NC(=O)Nc4ccccc4C)cc3C(=O)N2C)O1	0	4	2	x	x	7	x	x
O=C(O)CC1(CC(=O)Nc2cc(C(F)(F)F)cc(C(F)(F)F)c2)CCCCC1	0	42*	3	-6	x	2	24	4.8*
COC(=O)C1=C(C)N(Cc2ccc(C)cc2)C(=O)/C1=C\c1cc(OC)c(OC)c(OC)c1	4	4	-1	6	-10	-3	x	x
Nc1cc(S(=O)(=O)Nc2cc(Cl)ccc2Cl)ccc1N1CCCC1	2	16	-1	4	12	2	x	x
O=C(OCC#CCSc1nnc(-c2ccc(F)cc2)o1)c1ccc(F)cc1	-1	x	-6	x	x	-11	x	x
O=C(CSCc1ccccc1)NNC(=S)Nc1cccc(Cl)c1Cl	-3	58*	0	-5	1	21	65*	26*
O=C1CCC[C@H]2CC3(CC[C@]24CCCN14)OCCO3	5	x	0	x	x	3	x	x
